The nature of data set [1]: Octanol-water partition coefficient, log D of the compound at pH 7.4. It counts as physicochemical. The method in brief:
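logD determined empirically as ratio of compound partitioned between octanol and water at pH 7.4.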

A short description of data set [2]: Equilibrium solubility of the compound in phosphate buffer at pH 7.4 by UV-HPLC analysis. It counts as physicochemical. The method in brief: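 Equilibrium solubility determined at pH 7.4.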
Data set [3] is described as follows: Cmax in Sprague-Dawley rat at 9 umol/kg, po. It counts as ADME, organism-based. The arrangement: dose 9 umol/kg, route oral. Conditions: in vivo.
A short description of data set [4]: Volume of distribution at steady state in Sprague-Dawley rat at 3 umol/kg, iv. Conditions: in vivo, read-out: Vdss. The class given is ADME, organism-based.
A short description of data set [5]: Ratio of drug level in brain to plasma in sc dosed CD-1 mouse. It counts as ADME, organism-based. Conditions: read-out: BPR. An outline of the steps: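 CD-1 mice dosed subcutaneously; brain and plasma levels compared as brain-to-plasma ratio.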
Data set [6] is described as follows: Oral bioavailability in Sprague-Dawley rat at 9 umol/kg. The class given is ADME, organism-based. Conditions: in vivo.
Data set [7] in a line: Ratio of drug level in brain to plasma in Sprague-Dawley rat at 3 umol/kg, iv. It counts as ADME. Conditions: read-out: BPR.
Data set [8] is described as follows: Tmax in Sprague-Dawley rat at 9 umol/kg, po. It counts as ADME, organism-based. Conditions: in vivo.

Values after ≈ are worked out from the molar mass of the structure shown.

Regarding `CN1CC2CCC1(C(NC(=O)c1cccc(C(F)(F)F)c1Cl)c1ccccn1)CC2` (racemic), in data set [1], the logD came out at 1.6.

`CN1CC2CCC1([C@H](NC(=O)c1cccc(C(F)(F)F)c1Cl)c1ccccc1)CC2` gave a thermodynamic solubility in data set [2] of more than 482 µM. This compound returned a logD in data set [1] of 2.7.

Take `Cc1cccc(C)c1C(=O)NC(c1ccccc1)C12CCC(CC1)CN2` (stereo not given): the logD in data set [1] was 1.3.

On to `CSc1ncccc1C(=O)N[C@H](c1ccccc1)C12CCC(CC1)CN2C`, for which the thermodynamic solubility in data set [2] was more than 500 µM. Moreover, in data set [1], the logD was determined as 1.3.

`Cc1cccc(C)c1C(=O)NC(c1ccncc1)C12CCC(CC1)N2` (stereo not given) returned a log distribution coefficient (logD) in data set [1] of 0.9.

`CN1CC2CCC1(C(NC(=O)c1cccc(C(F)(F)F)c1Cl)c1cccnc1)CC2` (racemic) returned a log distribution coefficient (logD) in data set [1] of 2.3.

Compound `CCN1C2CCC1(C(NC(=O)c1c(C)cccc1C)c1ccccc1)CC2` (stereo not given) showed a logD in data set [1] of 2.1.

For `CN1CC2CCC1([C@H](NC(=O)c1ccncc1Br)c1ccccc1)CC2`, in data set [2], the solubility (thermodynamic) was more than 500 µM.

Regarding `CN1CC2CCC1([C@H](NC(=O)c1cccc(Cl)c1Cl)c1ccccc1)CC2`, the thermodynamic solubility in data set [2] stood at 493 µM (≈ 199 µg/mL). In data set [1], this compound yielded a logD of 2.2.

The compound `Cc1cccc(C)c1C(=O)NC(c1ccc(S(=O)(=O)CC2CC2)cc1)C12CCC(CC1)CN2C` (stereo not given) gave a logD in data set [1] of 2.

In data set [2], `COc1cccc(OC)c1C(=O)N[C@H](c1ccccc1)C12CCC(CC1)CN2C` came in with a thermodynamic solubility of 495 µM (≈ 195 µg/mL). In data set [1], this compound returned a logD of 0.7.

On to `CN1CC2CCC1([C@@H](NC(=O)c1cccc(C(F)(F)F)c1Cl)c1ccccc1)CC2`, for which the solubility (thermodynamic) in data set [2] was more than 500 µM. The logD in data set [1] is 2.7.

Compound `CN1CC2CCC1(C(NC(=O)c1cccc(C(F)(F)F)c1Cl)c1ccccc1)CC2` (racemic) gave a logD in data set [1] of 2.7.

`CN1CC2CCC1([C@H](NC(=O)c1c(Cl)ccnc1Cl)c1ccccc1)CC2` displayed a solubility (thermodynamic) in data set [2] of more than 500 µM. The compound also displayed a logD in data set [1] of 1.1.

In data set [1], `Cc1cccc(C)c1C(=O)NC(c1ccccc1)C12CCC(CC1)N2C` (stereo not given) showed a logD of 1.9.

`Cc1cccc(C)c1C(=O)NC(c1ccccc1)C12CC(CN1)C2` (stereo not given) registered a logD in data set [1] of 0.8.

In data set [1], `Cc1cccc(C)c1C(=O)NC(c1ccccc1)C12CCC(CC1)N2C(C)C` (stereo not given) showed a logD of 1.9.

In turn, `Cc1cccc(C(NC(=O)c2cccc(C(F)(F)F)c2Cl)C23CCC(CC2)CN3C)c1` (racemic) returned a logD in data set [1] of 3.

As for `CN1CC2CCC1([C@H](NC(=O)c1c(Cl)cncc1Cl)c1ccccc1)CC2`, the solubility (thermodynamic) in data set [2] was determined as 481 µM (≈ 194 µg/mL). This compound had a logD in data set [1] of 1.4.

Take `Cc1ccnc(C)c1C(=O)N[C@H](c1ccccc1)C12CCC(CC1)CN2C`: in data set [2], the solubility (thermodynamic) worked out at 373 µM (≈ 136 µg/mL). For the same compound, the logD in data set [1] is 0.8.

`Cc1ccccc1C(NC(=O)c1cccc(C(F)(F)F)c1Cl)C12CCC(CC1)CN2C` (racemic) displayed a logD in data set [1] of 3.

Regarding `Cc1cccc(C)c1C(=O)NC(c1ccccc1)C12CC(CN1C)C2` (stereo not given), in data set [1], the logD worked out at 1.1.

In data set [2], `CN1CC2CCC1([C@H](NC(=O)c1ccnc(Cl)c1Cl)c1ccccc1)CC2` registered a solubility (thermodynamic) of 498 µM (≈ 201 µg/mL). The compound further returned a logD in data set [1] of 2.2.

In data set [2], `CN1CC2CCC1([C@H](NC(=O)c1c(N)cccc1Cl)c1ccccc1)CC2` gave a solubility (thermodynamic) of 462 µM (≈ 177 µg/mL). In data set [1], the logD came out at 1.3.

Regarding `CN1CC2CCC1(C(NC(=O)c1cccc(C(F)(F)F)c1Cl)c1ccco1)CC2` (racemic), the logD in data set [1] turned out to be 2.

In turn, `Cc1cccc(C)c1C(=O)NC(c1ccncc1)C12CCC(CC1)CN2C` (stereo not given) returned a logD in data set [1] of 1.4.

Consider `CN1CC2CCC1(C(NC(=O)c1cccc(C(F)(F)F)c1Cl)c1cccc(Br)c1)CC2` (racemic), for which the logD in data set [1] turned out to be 3.3.

As to `CN1CCCC[C@H]1[C@@H](NC(=O)c1cccc(C(F)(F)F)c1Cl)c1ccccc1`, in data set [2], the solubility (thermodynamic) was determined as 124 µM (≈ 50.9 µg/mL). Also, in data set [1], the logD worked out at 2.9.

The compound `COc1ccc(C(NC(=O)c2cccc(C(F)(F)F)c2Cl)C23CCC(CC2)CN3C)cc1` (racemic) displayed a logD in data set [1] of 2.7.

For the compound `CN1CC2CCC1([C@H](NC(=O)c1ccnc(C(F)(F)F)c1F)c1ccccc1)CC2`, the solubility (thermodynamic) in data set [2] was more than 500 µM. Besides, in data set [1], the logD was 2.4.

For the compound `Cc1cccc(C)c1C(=O)NC(c1cccc(-c2cnn(C)c2)c1)C12CCC(CC1)CN2C` (stereo not given), the logD in data set [1] came to 2.1.

Regarding `CCN1CC2CC1(C(NC(=O)c1c(C)cccc1C)c1ccccc1)C2` (stereo not given), in data set [1], the logD came out at 1.1.

In data set [3], `Cc1cccc(C)c1C(=O)N[C@H](c1ccccc1)C12CCC(CC1)CN2C` yielded a Cmax of 2450 nM. The Vd in data set [4] was 1.8 L/kg. This compound returned a thermodynamic solubility in data set [2] of 414 µM (≈ 150 µg/mL). In addition, in data set [1], the logD stood at 1.9. Also, the values for the Kp in data set [5] and in data set [7] were 0.4 and 0.2, respectively. Further, the bioavailability in data set [6] was found to be 105%. Further, in data set [8], the Tmax was determined as 1 h.

For the compound `Cc1cccc(C)c1C(=O)NC(c1ccccc1)C12CCC(CC1)N2C1CC1` (stereo not given), in data set [1], the logD was 1.1.

On to `COc1cncc(Cl)c1C(=O)N[C@H](c1ccccc1)C12CCC(CC1)CN2C`, for which, in data set [2], the thermodynamic solubility is more than 500 µM. This compound yielded a logD in data set [1] of 1.

In turn, `CN1CC2CCC1(C(NC(=O)c1cccc(C(F)(F)F)c1Cl)c1ccncc1)CC2` (racemic) had a logD in data set [1] of 2.4.

`Cc1cccc(C)c1C(=O)NC(c1ccccc1)C12CCC(CC1)N2` (stereo not given): the logD in data set [1] was 1.4.

The compound `Cc1ccc(C(NC(=O)c2c(C)cccc2C)C23CCC(CC2)CN3C)o1` (stereo not given) had a logD in data set [1] of 1.5.

As for `CN1CC2CCC1([C@H](NC(=O)c1c(Cl)cccc1Cl)c1ccccc1)CC2`, the thermodynamic solubility in data set [2] was more than 500 µM. In data set [1], this compound displayed a logD of 1.9.

In general, logD refers to the decadic logarithm of the distribution of all forms, ionised or not, between an organic phase and buffer at a given pH. As a reminder, the thermodynamic solubility is solubility found after equilibrating the solid with the medium. The Cmax is the peak of the concentration-time curve. A word on the Tmax: it is the time at which the peak concentration occurs.
